We go through one compound from ChEMBL document CHEMBL4765399, “Design, synthesis, and biological evaluation of 5-((8-methoxy-2-methylquinolin-4-yl)amino)-1H-indole-2-carbohydrazide derivatives as novel Nur77 modulators” (Eur J Med Chem, 2020).

Active and inactive are the calls of the source. No cut-off for these calls is given here.

In one experiment the test system is QGY-7703. As to the kind of experiment: Upregulation of Nur77 expression in human QGY-7703 cells incubated for 6 hrs by Western blot analysis. The format is functional, cell-based. Particulars: dose 0.5-2 µM. The essentials:
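HepG2, QGY-7703 and SMMC-7721 cells treated with the indicated concentrations for 6 h. HepG2 also given 2.0 µM over a time course. Lysis in RIPA with protease and phosphatase inhibitors; 40-80 µg protein by SDS-PAGE, nitrocellulose transfer. Membranes blocked with 5% milk, primary antibody overnight, HRP secondary, chemiluminescence. GAPDH as loading control.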
A general note: In western blotting, separated proteins are transferred to a membrane and probed.

For experiment [1], the system named is HepG2. As to the kind of experiment: Upregulation of RXRalpha expression in human HepG2 cells at 2 uM incubated for 2 to 12 hrs by Western blot analysis. The class given is functional, cell-based. The following applies: time 2-12 hrs. The essentials: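 HepG2 cells given 2.0 µM for the indicated times. RXRα, RARγ and Nur77 detected by western blot: RIPA lysis with protease and phosphatase inhibitors, 40-80 µg protein by SDS-PAGE, nitrocellulose, 5% milk block, primary antibody overnight, HRP secondary, chemiluminescence read-out.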

For experiment [2], the target named is T1, Nuclear receptor subfamily 4immunitygroup A member 1 (Homo sapiens, UniProt P22736). As to the kind of experiment: Modulation of Nur77 in human HepG2 cells assessed as induction of Nur77 translocation into cytoplasm from nucleus at 2 uM incubated for 6 hrs by DAPI staining based immunofluorescence assay. The format is cell-based. Particulars: filed as modulator. The essentials:
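HepG2 exposed to 2.0 µM for set times, fixed (4% paraformaldehyde), permeabilised (0.1% Triton X-100), BSA-blocked, incubated 1 h with anti-Nur77 (1:500) then FITC or Cy3 anti-rabbit IgG; nuclei DAPI-stained; confocal imaging.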

Experiment [3] has as its system SMMC-7721. Briefly: Inhibition of colony formation in human SMMC-7721 cells at 2 uM incubated for 24 hrs measured after cell culturing for 15 days in normal medium by crystal violet staining based assay. The following applies: time 16.0 day. The class given is functional. The essentials:
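500 HepG2, QGY-7703 or SMMC-7721 cells per well allowed to attach 24 h, exposed to DMSO or 2.0 µM for 24 h, then grown 15 days in plain medium. Colonies fixed 30 min in 4% paraformaldehyde, stained 15 min with 0.1% crystal violet, photographed and counted.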

For experiment [4], the system named is HepG2. As to the kind of experiment: Induction of morphological changes in human HepG2 cells assessed as cell shrinkage at 1 to 2 uM incubated for 6 to 12 hrs by phase contrast microscopic analysis. The class given is functional, cell-based. Particulars: dose 1-2 µM, time 6-12 hrs. The essentials: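 HepG2 cells given graded concentrations; morphology monitored at set time points by phase-contrast optical microscopy.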

In experiment [5] the test system is HepG2. As to the kind of experiment: Disruption of mitochondrial membrane potential in human HepG2 cells assessed as green fluorescence intensity at 2 uM incubated for 12 hrs by JC-1 staining based flow cytometry (reference value: 41669 units). The format is functional. In general terms: Flow cytometry measures light scatter and fluorescence of single cells or particles in a stream.

Experiment [6] has as its system HepG2. Briefly: Disruption of mitochondrial membrane potential in human HepG2 cells assessed as red fluorescence intensity at 2 uM incubated for 12 hrs by JC-1 staining based flow cytometry (reference value: 23598 units). The format is functional.
Experiment [7] has as its system SMMC-7721. Briefly: Induction of endoplasmic reticulum stress in human SMMC-7721 cells assessed as increase in TRB3 protein expression incubated for 12 hrs by Western blot analysis. The format is functional, cell-based. Particulars: dose 0.5-2 µM. The essentials: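 HepG2, QGY-7703 and SMMC-7721 treated with graded concentrations for 12 h. Lysed in RIPA with inhibitors; 40-80 µg protein separated by SDS-PAGE, blotted to nitrocellulose, blocked 1 h in 5% milk, primary antibodies overnight (LC3, Beclin1, Bip, CHOP, TRB3), HRP secondaries, chemiluminescence.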

Experiment [8] has as its system HepG2. As to the kind of experiment: Induction of apoptosis in human HepG2 cells assessed as cleaved PARP expression at 2 uM pretreated with autophagy inhibitor, 3-methyladenine for 2 hrs followed by incubation with compound for 12 hrs by Western blot analysis. The class given is functional, cell-based. The essentials: (§1)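 HepG2 cells grown to confluence were pretreated 2 h with 2 mM 3-MA (autophagy inhibitor) or 2 mM 4-PBA (ER stress inhibitor), then exposed to compound for 12 h. Proteins (40–80 µg, RIPA lysate) were resolved by SDS-PAGE and blotted for PARP, cleaved caspase-3/-9, Bcl-2 and Bax, with chemiluminescent detection.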

For experiment [9], the system named is HepG2. As to the kind of experiment: Induction of apoptosis in human HepG2 cells assessed as cleaved PARP expression at 2 uM pretreated with ER stress inhibitor, 4-PBA for 2 hrs followed by incubation with compound for 12 hrs by Western blot analysis. The format is functional, cell-based. The essentials: as §1
Experiment [10] relates to HepG2. As to the kind of experiment: Antitumor activity against human HepG2 cells xenografted in BALB/c mouse assessed as tumor growth inhibition at 20 mg/kg/day, ip administered for 15 days. The format is functional. The following applies: 360 h, time 15 day. The essentials:
(§2)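 Subcutaneous flank xenograft of 5×10^6 HepG2 cells in 4-week-old male Balb/c nude mice. At about 100 mm³, 15 mice were randomized into three groups: vehicle, 10 or 20 mg/kg i.p. daily for 15 days. Tumor size was measured every day, and tumors were excised and weighed at the end.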

In experiment [11] the test system is HepG2. Briefly: Antitumor activity against human HepG2 cells xenografted in BALB/c mouse assessed as tumor weight at 10 mg/kg/day, ip administered for 15 days (reference value: 0.86 +/- 0.18 g). The class given is functional. The following applies: dose 20 mg/kg/day; time 15 day; in the assay text read “20 mg/kg/day” for “10 mg/kg/day”. The essentials: as §2
A general note: A xenograft is tissue or cells of one species grown in another, often human tumour cells in immunodeficient mice.

The test system of experiment [12] is HepG2. As to the kind of experiment: Antitumor activity against human HepG2 cells xenografted in BALB/c mouse assessed as tumor weight at 20 mg/kg/day, ip administered for 15 days (reference value: 0.86 +/- 0.18 g). The format is functional. The following applies: dose 10 mg/kg/day; time 15 day; in the assay text read “10 mg/kg/day” for “20 mg/kg/day”. The essentials: as §2

Another experiment deals with Mus musculus. Briefly: Upregulation of Nur77 expression in tumor tissue of BALB/c mouse xenografted with human HepG2 cells at 10 to 20 mg/kg/day, ip administered for 15 days by immunohistochemical analysis. The class given is functional, organism-based. The following applies: dose 10-20 mg/kg/day, time 15.0 day. The essentials: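 Tumours taken from HepG2 xenograft mice after 15 days of daily i.p. dosing (10 or 20 mg/kg) or vehicle. Fixed in 4% paraformaldehyde, paraffin-embedded, cut into 5 µm sections. Immunostained with anti-Nur77 at 1:200.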

Experiment [13] addresses T1, Nuclear receptor subfamily 4immunitygroup A member 1. Briefly: Binding affinity to Nur77 ligand binding domain (unknown origin) assessed as decrease in fluorescence intensity of protein at 332 nm at 0.2 to 4 uM by fluorescence titration based analysis. Particulars: filed as modulator, dose 0.2-4 µM. The essentials:
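Intrinsic tryptophan fluorescence quench: 1 μM Nur77-LBD titrated with 0–4 μM ligand in about 0.2 μM steps (20 points). After 30 min at room temperature, read at 25 °C, excitation 280 nm, emission 340 nm. KD fitted to a two-state 1:1 complex model.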

Experiment [14] has as its system HepG2. As to the kind of experiment: Induction of apoptosis in human HepG2 cells assessed as early apoptotic cells at 1 uM incubated for 12 hrs by Annexin V-FITC/PI staining based flow cytometry (reference value: 3.99%). The class given is functional.
Experiment [15] relates to HepG2. As to the kind of experiment: Induction of endoplasmic reticulum stress in human HepG2 cells transfected with shNur77 assessed as increase in PDI protein expression at 2 uM incubated for 6 hrs by confocal microsocopic analysis. The format is functional, cell-based. The essentials: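 HepG2, or HepG2 plus shNur77 HepG2, treated with 2.0 µM for 6 h, fixed in 4% paraformaldehyde 20 min, permeabilised 0.1% Triton X-100, blocked in 5% BSA, stained with PDI antibody and imaged by confocal fluorescence microscopy.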

T1 sequence (P22736 whole entry): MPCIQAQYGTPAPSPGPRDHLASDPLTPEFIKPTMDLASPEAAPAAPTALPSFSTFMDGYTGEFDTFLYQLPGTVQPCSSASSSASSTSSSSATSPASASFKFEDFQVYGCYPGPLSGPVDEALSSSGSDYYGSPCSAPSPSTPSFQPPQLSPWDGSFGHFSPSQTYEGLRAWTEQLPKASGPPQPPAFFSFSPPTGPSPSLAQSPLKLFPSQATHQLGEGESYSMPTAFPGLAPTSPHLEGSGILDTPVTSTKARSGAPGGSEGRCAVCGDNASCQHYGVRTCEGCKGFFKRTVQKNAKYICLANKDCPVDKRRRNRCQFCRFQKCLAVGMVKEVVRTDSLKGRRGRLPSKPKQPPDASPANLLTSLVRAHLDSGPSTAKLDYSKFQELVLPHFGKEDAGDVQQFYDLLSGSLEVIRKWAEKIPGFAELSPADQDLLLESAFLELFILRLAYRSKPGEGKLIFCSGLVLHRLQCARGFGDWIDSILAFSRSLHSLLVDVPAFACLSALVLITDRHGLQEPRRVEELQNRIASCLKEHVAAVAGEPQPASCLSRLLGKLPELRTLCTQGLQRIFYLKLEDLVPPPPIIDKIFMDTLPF

Consider `COc1cccc2c(Nc3ccc4[nH]c(C(=O)N/N=C/c5ccc(SC)cc5)cc4c3)cc(C)nc12`, for which the Activity entry is “Dose-dependent effect” in the experiment on QGY-7703; 71731 U in the experiment with HepG2 [5]; 10298 U in the experiment on HepG2 [6]; “Dose-dependent effect” in the experiment with SMMC-7721 [7]; 0.24 g in the experiment with HepG2 [11]; 0.5 g in the experiment on HepG2 [12]. The Activity in the experiment with HepG2 [14] is 18.5%. Also, the outcome with HepG2 [1], with HepG2 [8], in the experiment with HepG2 [9] and with HepG2 [15] was inactive. The outcome (in experiment [2]; in the experiment with HepG2 [4]; in the experiment with Mus musculus; in experiment [13]) was Active. Also, in the experiment with SMMC-7721 [3], the inhibition entry was “Active”. For the same compound, in the experiment with HepG2 [10], the inhibition in vivo at 20 mg/kg/day turned out to be 62.4%.

What is called inhibition in vivo is the change of the read-out against control, counted positive when it falls.
